According to ChEMBL document CHEMBL3232746, “Diamidine compounds for selective inhibition of protein arginine methyltransferase 1” (J Med Chem, 2014):
The source made the active and inactive calls. The rule behind the calls is not given here.

Assays:
[1] = target: T1, Protein arginine N-methyltransferase 1 (Homo sapiens, UniProt Q99873); test: Inhibition of His6x-tagged recombinant PRMT1 (unknown origin) expressed in Escherichia coli BL21(DE3) using [3H]SAM and histone H4 (1 to 20) as substrate after 8 mins by P81 filter binding assay
Target sequence in this assay (Q99873 whole entry): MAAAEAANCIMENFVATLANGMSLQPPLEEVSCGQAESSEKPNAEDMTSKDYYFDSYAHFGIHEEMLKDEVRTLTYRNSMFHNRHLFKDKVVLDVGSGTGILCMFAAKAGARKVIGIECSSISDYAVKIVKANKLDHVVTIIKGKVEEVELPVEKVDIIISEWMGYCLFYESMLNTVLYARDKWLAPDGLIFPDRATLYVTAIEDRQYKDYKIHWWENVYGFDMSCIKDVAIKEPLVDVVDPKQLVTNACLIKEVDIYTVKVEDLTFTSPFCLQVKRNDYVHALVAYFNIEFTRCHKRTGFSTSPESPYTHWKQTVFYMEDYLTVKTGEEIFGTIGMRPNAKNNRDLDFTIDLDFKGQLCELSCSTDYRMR

[2] = target: T2, Protein arginine N-methyltransferase 5 (Homo sapiens, UniProt O14744); test: Inhibition of HA-tagged recombinant PRMT5 (unknown origin) expressed in HEK293T cells using [3H]SAM and histone H4 (1 to 20) as substrate after 8 mins by P81 filter binding assay; parameters: species or system HEK-293T
T2 sequence (O14744 whole entry): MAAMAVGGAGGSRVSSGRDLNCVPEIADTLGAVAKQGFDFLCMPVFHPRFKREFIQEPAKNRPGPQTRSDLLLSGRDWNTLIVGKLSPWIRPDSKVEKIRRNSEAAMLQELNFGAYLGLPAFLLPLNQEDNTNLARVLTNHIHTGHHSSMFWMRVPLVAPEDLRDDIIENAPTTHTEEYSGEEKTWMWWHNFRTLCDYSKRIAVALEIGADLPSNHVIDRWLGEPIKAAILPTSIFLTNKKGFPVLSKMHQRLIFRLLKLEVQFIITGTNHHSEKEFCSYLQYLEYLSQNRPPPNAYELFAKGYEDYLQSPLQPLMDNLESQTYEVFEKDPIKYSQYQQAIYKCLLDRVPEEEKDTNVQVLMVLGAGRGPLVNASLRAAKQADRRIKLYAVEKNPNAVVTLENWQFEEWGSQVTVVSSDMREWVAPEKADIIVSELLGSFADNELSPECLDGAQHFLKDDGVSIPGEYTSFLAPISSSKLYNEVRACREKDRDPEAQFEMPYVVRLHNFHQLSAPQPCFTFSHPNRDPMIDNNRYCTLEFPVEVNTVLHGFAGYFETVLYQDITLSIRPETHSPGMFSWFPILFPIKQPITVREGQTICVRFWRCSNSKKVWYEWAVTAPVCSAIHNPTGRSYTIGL
Summary of the method: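 HA-PRMT5 from HEK293T co-transfected with PRMT5 and WDR77 plasmids, HA-bead purified; 0.04 μM enzyme, 0.5 μM [3H]SAM, 1 μM H4(1–20) in HEPES pH 8.0 buffer; inhibitor preincubated with enzyme and SAM 5 min before peptide start; 8 min at 30 °C; P81 disks washed in NaHCO3 pH 9.0, scintillation counted; IC50 over varied inhibitor concentrations.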

[3] = target: T3, Histone-arginine methyltransferase CARM1 (Homo sapiens, UniProt Q86X55); test: Inhibition of GST-tagged CARM1 (unknown origin) using [3H]SAM and histone H3.1 as substrate at 20 uM after 1 hr by P81 filter binding assay
T3 sequence (Q86X55 whole entry): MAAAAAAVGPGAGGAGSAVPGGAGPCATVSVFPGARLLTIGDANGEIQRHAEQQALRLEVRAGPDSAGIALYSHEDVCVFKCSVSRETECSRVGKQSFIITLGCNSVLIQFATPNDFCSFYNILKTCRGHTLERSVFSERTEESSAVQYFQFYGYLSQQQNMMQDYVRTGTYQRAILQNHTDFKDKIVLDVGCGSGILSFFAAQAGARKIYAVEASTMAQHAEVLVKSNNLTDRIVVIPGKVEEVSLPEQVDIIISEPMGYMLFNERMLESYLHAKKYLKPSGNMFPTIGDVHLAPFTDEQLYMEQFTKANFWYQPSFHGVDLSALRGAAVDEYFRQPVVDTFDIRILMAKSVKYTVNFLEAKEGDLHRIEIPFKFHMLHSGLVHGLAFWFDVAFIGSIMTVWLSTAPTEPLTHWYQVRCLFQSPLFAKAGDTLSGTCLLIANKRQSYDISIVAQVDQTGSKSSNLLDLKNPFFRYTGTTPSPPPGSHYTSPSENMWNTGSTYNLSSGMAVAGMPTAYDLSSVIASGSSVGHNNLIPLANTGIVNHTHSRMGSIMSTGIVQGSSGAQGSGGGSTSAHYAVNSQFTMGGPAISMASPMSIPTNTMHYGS

[4] = target: Protein arginine N-methyltransferase 6 (Homo sapiens, UniProt Q96LA8); test: Inhibition of His6x-tagged PRMT6 (unknown origin) using [3H]SAM and histone H3.1 as substrate at 20 uM after 1 hr by P81 filter binding assay
Chain of Protein arginine N-methyltransferase 6 (Q96LA8 whole entry): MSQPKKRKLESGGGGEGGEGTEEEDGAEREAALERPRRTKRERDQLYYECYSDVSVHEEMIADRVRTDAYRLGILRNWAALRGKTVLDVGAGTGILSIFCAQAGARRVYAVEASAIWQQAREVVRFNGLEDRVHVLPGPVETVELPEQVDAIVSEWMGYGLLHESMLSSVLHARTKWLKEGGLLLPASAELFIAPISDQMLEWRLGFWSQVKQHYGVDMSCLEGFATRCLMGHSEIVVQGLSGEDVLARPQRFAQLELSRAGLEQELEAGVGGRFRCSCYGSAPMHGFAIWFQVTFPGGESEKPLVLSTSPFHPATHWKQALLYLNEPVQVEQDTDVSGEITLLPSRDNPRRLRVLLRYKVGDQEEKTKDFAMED
Summary of the method: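 P81 filter-binding assay with 1 μM histone H3.1 as acceptor and 0.5 μM [3H]SAM in 50 mM HEPES pH 8.0, 50 mM NaCl, 1 mM EDTA, 0.5 mM DTT; enzyme, SAM and inhibitor preincubated 5 min, then substrate added; 1 h at 30 °C; methylation by scintillation counting.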

[5] = target: T1, Protein arginine N-methyltransferase 1; test: Inhibition of His6x-tagged recombinant PRMT1 (unknown origin) expressed in Escherichia coli BL21(DE3) using [3H]SAM and histone H4 (1 to 20) as substrate at 20 uM after 8 mins by P81 filter binding assay
Summary of the method: (§1)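 Enzyme 0.04 μM (His-PRMT1 purified on Ni-NTA, or HA-PRMT5 co-expressed with WDR77 in 293T and purified on HA beads). Assay used 0.5 μM [3H]SAM and 1 μM H4(1–20) in 50 mM HEPES pH 8.0, 50 mM NaCl, 1 mM EDTA, 0.5 mM DTT. Preincubation 5 min at room temperature, then 8 min at 30 °C. P81 filter binding with scintillation counting. Compared with no-inhibitor control.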
Target sequence in this assay (Q99873 whole entry, looked up): as the sequence (Q99873 whole entry) above

[6] = target: T2, Protein arginine N-methyltransferase 5; test: Inhibition of HA-tagged recombinant PRMT5 (unknown origin) expressed in HEK293T cells using [3H]SAM and histone H4 (1 to 20) as substrate at 20 uM after 8 mins by P81 filter binding assay; summary of the method: as §1
Homo sapiens = species on record: Homo sapiens; test: Antiproliferative activity against human CHRF-288-11 cells harboring trisomy 21 assessed as cell viability at 20 uM measured everyday for 3 days by CellTiter-Glo assay; format: functional, cell-based
Summary of the method: (§2)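 RPMI + 10% FBS culture; 1000–1500 cells seeded per well; 20 μM compound or matching DMSO volume added; CellTiter-Glo luminescence read at 0, 24, 48, 72 h after treatment; viability expressed as percent of viable cells relative to DMSO-treated control.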

MOLM-13 = test: Antiproliferative activity against human MOLM13 cells with MLL-AF9 translocation assessed as cell viability at 20 uM measured everyday for 3 days by CellTiter-Glo assay; format: functional, cell-based; summary of the method: as §2
Jurkat = test: Antiproliferative activity against human Jurkat cells assessed as cell viability at 20 uM measured everyday for 3 days by CellTiter-Glo assay; format: functional, cell-based; summary of the method: as §2
HL-60 = test: Antiproliferative activity against human HL60 cells with PML-RAR alpha translocation assessed as cell viability at 20 uM measured everyday for 3 days by CellTiter-Glo assay; format: functional, cell-based; summary of the method: as §2
[7] = target: T1, Protein arginine N-methyltransferase 1; test: Competitive inhibition of His6x-tagged recombinant PRMT1 (unknown origin) expressed in Escherichia coli BL21(DE3) using [3H]SAM and histone H4 (1 to 20) as substrate by double reciprocal plot analysis
Summary of the method: (§3)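 Radiometric P81 filter-binding kinetics in 50 mM HEPES pH 8.0, 50 mM NaCl, 1 mM EDTA, 0.5 mM DTT, 30 °C; inhibitor at 0, 10, 20, 30, 40 μM; initial velocities with H4-20 varied at 3 μM [3H]SAM, or [3H]SAM varied at 15 μM H4-20; Michaelis–Menten and double-reciprocal analysis giving Kis and Kii.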
Target sequence in this assay (Q99873 whole entry, looked up): as the sequence (Q99873 whole entry) above

[8] = target: T1, Protein arginine N-methyltransferase 1; test: Uncompetitive inhibition of His6x-tagged recombinant PRMT1 (unknown origin) expressed in Escherichia coli BL21(DE3) using [3H]SAM and histone H4 (1 to 20) as substrate by double reciprocal plot analysis; summary of the method: as §3
Target sequence in this assay (Q99873 whole entry, looked up): as the sequence (Q99873 whole entry) above

[9] = target: T1, Protein arginine N-methyltransferase 1; test: Inhibition of His6x-tagged recombinant PRMT1 (unknown origin) expressed in Escherichia coli BL21(DE3) using fluorescein-labeled histone H4 (1 to 20) as substrate at 10 to 50 uM after 8 mins by competitive fluorescence anisotropy binding assay
Summary of the method: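 0.2 μM fluorescein-labelled H4(1–20) and 2 μM PRMT1 in P81 assay buffer (HEPES pH 8.0); inhibitor titrated in until signal plateaued; anisotropy read at excitation 498 nm, emission 524 nm.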
Target sequence in this assay (Q99873 whole entry, looked up): as the sequence (Q99873 whole entry) above

[10] = target: T1, Protein arginine N-methyltransferase 1; test: Inhibition of PRMT1 in human 293T cells assessed as reduction of GFP-ALY methylation by Western blot analysis; format: cell-based
Summary of the method: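 GFP-ALY stably expressing 293T cells in DMEM + 10% FBS, treated 15 h with 20 μM compound; lysed on ice in NP-40 buffer; GFP-ALY pulled down on GFP antibody beads; SDS-PAGE and Western blot with ASYM24 methylarginine antibody, equal GFP-ALY loading.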
Target sequence in this assay (Q99873 whole entry, looked up): as the sequence (Q99873 whole entry) above

HEL = test: Antiproliferative activity against human HEL cells harboring JAK2 V617F mutant assessed as cell viability at 20 uM measured everyday for 3 days by CellTiter-Glo assay; format: functional, cell-based; summary of the method: as §2
CMY = test: Antiproliferative activity against human CMY cells harboring trisomy 21 assessed as cell viability at 20 uM measured everyday for 3 days by CellTiter-Glo assay; format: functional, cell-based; summary of the method: as §2

| Structure (SMILES) | IC50 [1] | IC50 [2] | IC50 [3] | IC50 [4] | inhibition [5] | inhibition [6] | also measured |
| --- | --- | --- | --- | --- | --- | --- | --- |
| N=C(N)c1ccc(-c2ccc(-c3ccc(C(=N)N)nc3)o2)cc1 | 7.2 µM | 186 µM | > 400 µM | 211 µM |  |  |  |
| N=C(N)c1ccc(-c2ccc(-c3ccc(C(=N)N)c(F)c3)o2)cc1F |  |  |  |  | Active | Active |  |
| N=C(N)c1ccc(-c2ccc(-c3ccc(OCCCCCCCCOc4ccc(-c5ccc(-c6ccc(C(=N)N)cc6)o5)cc4)cc3)o2)cc1 |  |  |  |  | > 85% | > 85% |  |
| N=C(N)c1ccc(-c2ccc(-c3ccc(C(=N)N)cc3)o2)cc1 [FURAMIDINE] | 9.4 µM | 166 µM | > 400 µM | 283 µM | > 75% | 11% | inhibition (Homo sapiens): Active; inhibition (MOLM-13): Active; inhibition (Jurkat): Active; inhibition (HL-60): Active; Kis [7]: 2.6 µM; Kii [8]: 26 µM; inhibition [9]: Active; inhibition [10]: Active; inhibition (HEL): inactive; inhibition (CMY): Active |
| N=C(N)c1ccc(/C=C/c2ccc(C(=N)N)cc2)cc1 [STILBAMIDINE] |  | 44.1 µM | 400 µM | 173 µM |  |  |  |
